The target of assay [1] is Substance-P receptor (Cavia porcellus) (UniProt P30547). Briefly: Antagonistic activity against the highly selective tachykinin receptor 1 in guinea pig ileum. The assay is classed as functional, tissue-based.
In assay [2] the target is T1, Substance-K receptor (Rattus norvegicus) (UniProt P16610).
T1 sequence (whole entry): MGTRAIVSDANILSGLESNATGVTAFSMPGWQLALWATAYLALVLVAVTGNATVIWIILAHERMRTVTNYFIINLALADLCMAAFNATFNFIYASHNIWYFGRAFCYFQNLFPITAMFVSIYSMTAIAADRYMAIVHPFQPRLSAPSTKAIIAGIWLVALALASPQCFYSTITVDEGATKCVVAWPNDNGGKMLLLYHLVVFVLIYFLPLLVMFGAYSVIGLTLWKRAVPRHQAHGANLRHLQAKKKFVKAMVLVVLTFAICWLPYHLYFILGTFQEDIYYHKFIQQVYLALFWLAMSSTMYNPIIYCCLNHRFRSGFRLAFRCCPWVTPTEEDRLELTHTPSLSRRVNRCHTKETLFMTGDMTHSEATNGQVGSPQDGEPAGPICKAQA
The assay is described as follows: Antagonistic activity against the highly selective tachykinin receptor 2 in rat colon muscularis mucosae. The assay is classed as functional. The method, boiled down:
(§1)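 Rat colon muscularis mucosae, isotonic contractions at 35 °C with atropine, mepyramine, methysergide, indomethacin (1 µM each). Dose ratio from rightward shift of agonist concentration-response curve with antagonist present; pKB = log[DR - 1] - log[B], B = molar antagonist concentration.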

The next assay deals with Substance-P receptor (Cavia porcellus, UniProt P30547). Briefly: Agonistic activity at neurokinin-1 (NK-1) receptor in guinea pig ileum longitudinal smooth muscle. The assay is classed as functional, tissue-based. A digest of the protocol: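 Guinea pig ileum longitudinal smooth muscle-myenteric plexus strip (NK-1); isotonic contractions at 35 °C with atropine, mepyramine, methysergide and indomethacin (each 1 µM). Equipotent molar ratios converted to EC50 using mean EC50 of standard agonist.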

Another assay addresses T2, Substance-K receptor (Rattus norvegicus, UniProt P16610).
T2 sequence (P16610 whole entry): T1 sequence (whole entry)
Briefly: Agonist activity was measured at neurokinin-2 receptor in the rat colon muscularis mucosae. The assay is classed as functional, tissue-based, Muscularis mucosa. A digest of the protocol: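 Rat colon muscularis mucosae strip (NK-2); isotonic contractions at 35 °C with atropine, mepyramine, methysergide and indomethacin (each 1 µM). Equipotent molar ratios converted to EC50 using mean EC50 of standard agonist.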

The target of assay [3] is T1, Substance-K receptor (Rattus norvegicus). The assay is described as follows: Antagonistic activity at tachykinin receptor 2 in the rat colon muscularis mucosae; C= Partial agonist. Conditions: filed as partial agonist. Type of assay: functional. The method, boiled down: as §1

Square brackets hold non-standard residues; d marks the D form. Peptide text beside a SMILES is read from it. GABA = NCCCC(=O)O

Substance-P receptor (Cavia porcellus), sequence (P30547 whole entry): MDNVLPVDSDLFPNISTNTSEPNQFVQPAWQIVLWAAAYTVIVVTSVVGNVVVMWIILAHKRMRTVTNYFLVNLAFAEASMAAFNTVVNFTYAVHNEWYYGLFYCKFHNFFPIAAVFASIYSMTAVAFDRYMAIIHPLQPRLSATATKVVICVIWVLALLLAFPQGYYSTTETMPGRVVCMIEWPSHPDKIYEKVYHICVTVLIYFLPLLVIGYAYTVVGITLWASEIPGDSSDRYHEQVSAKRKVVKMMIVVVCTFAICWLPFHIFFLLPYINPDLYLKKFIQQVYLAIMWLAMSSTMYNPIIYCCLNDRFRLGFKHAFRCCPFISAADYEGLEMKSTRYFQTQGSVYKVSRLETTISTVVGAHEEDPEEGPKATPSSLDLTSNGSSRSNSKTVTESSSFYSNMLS
Substance-P receptor, sequence (P30547 whole entry): as above

By pKB is commonly meant the negative decadic logarithm of the KB, by convention in mol/L. Regarding `CNC(=O)[C@H](CC(C)C)N1CCC2(CCCN2C(=O)[C@H](Cc2ccccc2)NC(=O)[C@H](Cc2ccccc2)NC(=O)CCCN)C1=O` (stereo partly specified), the pKB in assay [1] and in assay [2] was less than 4.5 throughout.

On to `CC(C)C[C@@H](C(=O)N[C@H](CC1CCCCC1)C(N)=O)N1CCC2(CCCN2C(=O)[C@H](Cc2ccccc2)NC(=O)[C@H](Cc2ccccc2)NC(=O)CCCN)C1=O` (stereo partly specified), for which the pKB in assay [1] was found to be 6.43; in assay [2], 5.86.

`CSCC[C@@H](NC(=O)[C@H](CC(C)C)N1CCC2(CCCN2C(=O)[C@H](Cc2ccccc2)NC(=O)[C@H](Cc2ccccc2)NC(=O)CCCN)C1=O)C(N)=O` (stereo partly specified): the pKB in assay [1] is 5.66; in assay [2] it was less than 4.5.

As for `CC(C)C[C@@H](C(=O)N[C@H](Cc1ccccc1)C(N)=O)N1CCC2(CCCN2C(=O)[C@H](Cc2ccccc2)NC(=O)[C@H](Cc2ccccc2)NC(=O)CCCN)C1=O` (stereo partly specified), the pKB came out at 6.28 in assay [1] and 5.36 in assay [2].

As usually defined, the EC50 is the midpoint of the concentration-response curve. A low value points to a more potent agent. Take `CC(C)C[C@H](NC(=O)CNC(=O)[C@H](Cc1ccccc1)NC(=O)[C@H](Cc1ccccc1)NC(=O)CCCN)C(=O)N[C@@H](Cc1c[nH]c2ccccc12)C(N)=O` (H-[GABA]FFGLW-NH2): the EC50 on Substance-P receptor is 4.38 µM; at Substance-K receptor, more than 16 µM.

Regarding `CSCC[C@H](NC(=O)[C@H](CC(C)C)N1CCC2(CCCN2C(=O)[C@H](Cc2ccccc2)NC(=O)[C@H](Cc2ccccc2)NC(=O)CCCN)C1=O)C(N)=O` (stereo partly specified), the pKB in assay [1] is 5.6; in assay [3], “Partial agonist”.

As for `CC(C)C[C@@H](C(=O)NC(CCc1ccccc1)C(N)=O)N1CCC2(CCCN2C(=O)[C@H](Cc2ccccc2)NC(=O)[C@H](Cc2ccccc2)NC(=O)CCCN)C1=O` (stereo partly specified), the pKB was 6.64 in assay [1] and 5.84 in assay [2].

For the compound `CC(C)C[C@@H](C(=O)NC(Cc1c[nH]c2ccccc12)C(N)=O)N1CCC2(CCCN2C(=O)[C@H](Cc2ccccc2)NC(=O)[C@H](Cc2ccccc2)NC(=O)CCCN)C1=O` (stereo partly specified), the pKB in assay [1] turned out to be 6.62; in assay [2], 5.27.

These data come from ChEMBL document CHEMBL1125115 (J Med Chem, 1990).
